Assay results reported in article PMC3780362 (Nuclear medicine and biology, 2009).

Key:
5-HT1B = 5-HT1B (Homo sapiens, UniProt P28222); assay: NIMH Psychoactive Drug Screening Program binding; conditions: based on the in vitro data
human 5-HT1B receptor = conditions: selectivity; cited from earlier work
5-HT1B receptor [1] = target: T1, 5-HT1B receptor (Macaca mulatta, UniProt F6SFA9); assay: Binding selectivity PET study: blocking of [11C]P943 with GR127935; format: in vivo, Rhesus monkey
How it was run: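 About three hours later came a second scan with GR127935 2 mg/kg i.v. bolus given before the tracer. Dose was 5.4 ± 0.7 mCi at 6.3 ± 0.9 mCi/nmol. BPND = ROI/cerebellum ratio from 70-100 min, minus 1, in control and blocked scans.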

5-HT1B receptor [2] = target: T1, 5-HT1B receptor; assay: Baseline brain PET imaging with [11C]P943; format: in vivo, Rhesus monkey
How it was run: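 Rhesus monkeys (5-8 kg) were fasted overnight, given ketamine 10 mg/kg i.m. and glycopyrrolate, then kept on ~2% isoflurane and scanned on HRRT PET after a transmission scan. Tracer dose was 5-7 mCi. Bolus scan: one animal, 120 min list-mode acquisition. Bolus plus infusion scans: Kbol 150 min, four animals. BPND = mean ROI/cerebellum concentration over 70-100 min, minus 1.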

5-HT1B receptor [3] = target: T1, 5-HT1B receptor; assay: Binding saturability PET study; format: in vivo, Rhesus monkey; conditions: high SA
How it was run: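 Self-block design: 2 anesthetized rhesus monkeys, each scanned on two days at high, medium and low specific activity by adding unlabeled test compound (12 scans). Dosing was 2 min i.v. bolus plus 118 min constant infusion, Kbol 150 min for high-SA scans. Net high SA at injection was 111.7 MBq/nmol. BPND = ROI/cerebellum equilibrium ratio over 70-100 min, minus 1.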

[4] = Mean of two monkeys, GR127935 2 mg/kg i.v.
[5] = Monkey#1, GR127935 2 mg/kg i.v.
[6] = Monkey#2, GR127935 2 mg/kg i.v.

T1 sequence (F6SFA9 1-390): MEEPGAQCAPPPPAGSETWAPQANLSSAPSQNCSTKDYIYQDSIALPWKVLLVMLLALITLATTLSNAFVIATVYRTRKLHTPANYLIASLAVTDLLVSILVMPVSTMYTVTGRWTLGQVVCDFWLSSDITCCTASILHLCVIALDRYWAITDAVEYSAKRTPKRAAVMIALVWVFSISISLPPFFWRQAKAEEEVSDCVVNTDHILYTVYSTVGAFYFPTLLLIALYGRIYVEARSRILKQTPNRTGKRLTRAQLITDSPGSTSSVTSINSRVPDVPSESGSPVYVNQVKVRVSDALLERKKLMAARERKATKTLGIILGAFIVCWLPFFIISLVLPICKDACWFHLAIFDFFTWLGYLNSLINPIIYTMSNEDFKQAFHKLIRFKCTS
Chain of 5-HT1B (P28222 whole entry, species assumed): as the sequence (F6SFA9 1-390) above, with A20V, T35A, A45S, V105I, D198E, R301K, L337M counted along it

**Q.** What does the source list for `COC(C)(C)c1ccc(N2CC[C@@H](Cc3ccccc3N3CCN(C)CC3)C2=O)cc1` [P943, R-1-[4-(2-methoxy-isopropyl)-phenyl]-3-[2-(4-methyl-piperazin-1-yl)benzyl]-pyrrolidin-2-one]?
**A.** affinity for 5HT1B higher than for 5-HT1A receptors (5-HT1B): 50-100 times; affinity for other 5-HT and non-5-HT receptors lower than for 5-HT1B (human 5-HT1B receptor): at least 100 fold

**Q.** With `COc1ccc(NC(=O)c2ccc(-c3ccc(-c4noc(C)n4)cc3C)cc2)cc1N1CCN(C)CC1` [GR127935] as the compound, how does the “%Reduction in BPND Caudate” value (5-HT1B receptor [1]; [4]) read?
**A.** Its value is 62%.

**Q.** What about the “%Reduction in BPND Cingulate” value (5-HT1B receptor [1]; [4]) of the same compound?
**A.** Its value is 64%.

**Q.** And the “%Reduction in BPND Frontal” value (5-HT1B receptor [1]; [4])?
**A.** The value was 91%.

**Q.** What about the “%Reduction in BPND Globus Pallidus” value (5-HT1B receptor [1]; [4]) of the same compound?
**A.** The value was 73%.

**Q.** And the “%Reduction in BPND Insula” value (5-HT1B receptor [1]; [4])?
**A.** Its value is 53%.

**Q.** What about the “%Reduction in BPND Occipital” value (5-HT1B receptor [1]; [4]) of the same compound?
**A.** Its value is 95%.

**Q.** And the “%Reduction in BPND Putamen” value (5-HT1B receptor [1]; [4])?
**A.** The value was 40%.

**Q.** What about the “%Reduction in BPND Thalamus” value (5-HT1B receptor [1]; [4]) of the same compound?
**A.** Its value is 75%.

**Q.** And the “%Reduction in BPND Caudate” value (5-HT1B receptor [1]; [5])?
**A.** The value was 78%.

**Q.** And the “%Reduction in BPND Cingulate” value (5-HT1B receptor [1]; [5])?
**A.** The value was 66%.

**Q.** What about the “%Reduction in BPND Frontal” value (5-HT1B receptor [1]; [5]) of the same compound?
**A.** The value was 84%.

**Q.** What about the “%Reduction in BPND Globus Pallidus” value (5-HT1B receptor [1]; [5]) of the same compound?
**A.** The value was 80%.

**Q.** What about the “%Reduction in BPND Insula” value (5-HT1B receptor [1]; [5]) of the same compound?
**A.** The value was 61%.

**Q.** And the “%Reduction in BPND Occipital” value (5-HT1B receptor [1]; [5])?
**A.** Its value is 96%.

**Q.** And the “%Reduction in BPND Putamen” value (5-HT1B receptor [1]; [5])?
**A.** Its value is 47%.

**Q.** What about the “%Reduction in BPND Thalamus” value (5-HT1B receptor [1]; [5]) of the same compound?
**A.** Its value is 76%.

**Q.** What about the “%Reduction in BPND Caudate” value (5-HT1B receptor [1]; [6]) of the same compound?
**A.** Its value is 45%.

**Q.** What about the “%Reduction in BPND Cingulate” value (5-HT1B receptor [1]; [6]) of the same compound?
**A.** Its value is 61%.

**Q.** And the “%Reduction in BPND Frontal” value (5-HT1B receptor [1]; [6])?
**A.** The value was 98%.

**Q.** And the “%Reduction in BPND Globus Pallidus” value (5-HT1B receptor [1]; [6])?
**A.** Its value is 66%.

**Q.** What about the “%Reduction in BPND Insula” value (5-HT1B receptor [1]; [6]) of the same compound?
**A.** Its value is 45%.

**Q.** What about the “%Reduction in BPND Occipital” value (5-HT1B receptor [1]; [6]) of the same compound?
**A.** The value was 94%.

**Q.** What about the “%Reduction in BPND Putamen” value (5-HT1B receptor [1]; [6]) of the same compound?
**A.** The value was 33%.

**Q.** And the “%Reduction in BPND Thalamus” value (5-HT1B receptor [1]; [6])?
**A.** The value was 74%.

**Q.** What about the “BPND frontal cortex after blockade” value (5-HT1B receptor [1]; after GR127935 2 mg/kg i.v.) of the same compound?
**A.** The value was 0.06.

**Q.** What about the “BPND occipital after blockade” value (5-HT1B receptor [1]; after GR127935 2 mg/kg i.v.) of the same compound?
**A.** The value was 0.03.

**Q.** Which “time of peak uptake in most brain regions” value (5-HT1B receptor [2]; 2 hr baseline scan, bolus injection) does the source give for `COC(C)(C)c1ccc(N2CC[C@@H](Cc3ccccc3N3CCN(C)CC3)C2=O)cc1` [[^11C]P943, (R)-1-(4-(2-methoxypropan-2-yl)phenyl)-3-(2-(4-methylpiperazin-1-yl)benzyl)pyrrolidin-2-one] here?
**A.** Its value is 10 to 30 min.

**Q.** And the “time at which equilibrium was reached in the brain” value (5-HT1B receptor [2]; bolus plus infusion)?
**A.** Its value is about 70 min.

**Q.** What about the “BPND at high specific activity, globus pallidus” value (5-HT1B receptor [3]) of the same compound?
**A.** Its value is 0.57.

**Q.** And the “BPND at high specific activity, occipital cortex” value (5-HT1B receptor [3]; highest value)?
**A.** Its value is 0.80.

**Q.** What about the “BPND frontal cortex, control scan” value (5-HT1B receptor [1]; before blockade, paired study) of the same compound?
**A.** The value was 0.49.

**Q.** And the “BPND occipital, control scan” value (5-HT1B receptor [1]; before blockade, paired study)?
**A.** Its value is 0.71.
